From ChEMBL document CHEMBL4480410, “Targeting the MKK7-JNK (Mitogen-Activated Protein Kinase Kinase 7-c-Jun N-Terminal Kinase) Pathway with Covalent Inhibitors” (J Med Chem, 2019)
≈ marks a conversion by molar mass, not a printed value. Calls of active or inactive are those of the source. The rule behind the calls is not given here.

Legend:
[1] = molecular target: Epidermal growth factor receptor (Homo sapiens, UniProt P00533); assay: Inhibition of wild type EGFR (unknown origin) by HTRF assay
[2] = Inhibition of N-terminal His-tagged MKK7 beta1 S273D/T275D double mutant (unknown origin) expressed in insect cells using JNK1 K55M mutant as substrate by ADP-Glo assay; set-up: species or system Homo sapiens
Summary of the method: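 ADP-Glo luminescence run per supplier protocol. Kinase: MKK7 beta1 (aa 1-462, TEV-cleavable N-terminal His6 tag, S273D/T275D) expressed in Sf9 insect cells, used at 20 nM. Substrate: JNK1 K55M at 5 µM. Compound dispensed acoustically; read on plate reader.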

[3] = molecular target: Epidermal growth factor receptor (Homo sapiens, UniProt P00533, L858R/T790M); assay: Inhibition of EGFR L858R/T790M double mutant (unknown origin) by HTRF assay
[4] = molecular target: T1, Dual specificity mitogen-activated protein kinase kinase 7 (Homo sapiens) (UniProt O14733); assay: Covalent binding affinity to MKK7 (unknown origin) assessed as formation of covalent bond with Cys218 residues by MS/MS analysis
T1 sequence (whole entry): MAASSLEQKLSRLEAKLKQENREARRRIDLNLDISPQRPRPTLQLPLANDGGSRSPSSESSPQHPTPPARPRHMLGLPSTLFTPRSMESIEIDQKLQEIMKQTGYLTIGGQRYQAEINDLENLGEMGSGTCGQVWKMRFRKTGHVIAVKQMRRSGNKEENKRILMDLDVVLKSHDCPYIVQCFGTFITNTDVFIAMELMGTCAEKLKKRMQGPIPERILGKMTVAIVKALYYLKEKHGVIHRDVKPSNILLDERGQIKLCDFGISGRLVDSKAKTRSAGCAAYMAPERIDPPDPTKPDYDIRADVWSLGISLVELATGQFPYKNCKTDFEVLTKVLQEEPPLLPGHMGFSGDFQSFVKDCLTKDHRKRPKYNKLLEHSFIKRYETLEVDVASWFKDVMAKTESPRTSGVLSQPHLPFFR
Summary of the method: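 Protein at 1 mg/mL incubated with 2-fold molar excess of compound, 30 min on ice, then denatured and run on 15% SDS gel. Band excised, reduced with 50 mM DTT (1 h, 37 °C), alkylated with 55 mM iodoacetamide (1 h, 20 °C), digested with 0.1 mg/mL trypsin 20 h at 30 °C, acidified with TFA. Analysed by ion-trap MS/MS.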

[5] = Protein binding in human plasma at 5 uM after 6 hrs by LC/MS analysis; assay type: ADME, cell-free; details: read-out: PPB (converted)
Summary of the method: (§1)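 Equilibrium dialysis of plasma with compound at 5 µM, 6 h at 37 °C; final compound concentrations determined by LC/MS to give percent bound.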

[6] = Kinetic solubility of the compound in Hepes buffer at pH 7.4 after 90 mins; assay type: physicochemical; details: read-out: Kinetic_solubility
Summary of the method: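 Compound diluted from 10 mM DMSO stock to 500 µM final in 50 mM Hepes, pH 7.4, shaken 90 min at room temperature. Filtered through 0.2 µm PVDF, then OD scanned 250–500 nm in 10 nm steps. Solubility taken from AUC, normalized to a dilution in acetonitrile.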

[7] = Apparent permeability across basolateral to apical side in human Caco2 cells at 5 uM after 2 hrs by transwell membrane based assay; assay type: ADME, cell-based, Caco-2; details: caco-2, 2 h, 5 µM
Summary of the method: (§2)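 10 mM DMSO stock diluted to 5 µM final in HBSS pH 7.4; 2 h at 37 °C, 5% CO2 on Caco-2 monolayers grown 21 days on transwell membranes.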

[8] = Apparent permeability across basolateral to apical side in MDCK2-MDR1 cells at 10 uM after 2 hrs by transwell membrane based assay; assay type: ADME, cell-based, Canis lupus familiaris; details: dog, MDCK-MDR1
Summary of the method: (§3)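 Compound at 10 µM in HBSS added to apical or basolateral side of MDCKII-MDR1 monolayer, 2 h at 37 °C. Both sides quantified by LC-MS/MS; Papp A–B or B–A from receiver concentration and volume, time, membrane area and initial donor concentration.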

[9] = Apparent permeability across apical to basolateral side in MDCK2-MDR1 cells at 10 uM after 2 hrs by transwell membrane based assay; assay type: ADME, cell-based, Canis lupus familiaris; details: dog, MDCK-MDR1; summary of the method: as §3
[10] = Stability in human plasma assessed as compound remaining at 5 uM after 1 hr by LC/MS analysis; assay type: ADME, cell-free; details: read-out: Stability
Summary of the method: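 Compound at 5 µM incubated 1 h at 37 °C in human or mouse plasma; percentage remaining quantified by LC/MS.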

[11] = Apparent permeability across apical to basolateral side in human Caco2 cells at 5 uM after 2 hrs by transwell membrane based assay; assay type: ADME, cell-based; details: Caco-2; summary of the method: as §2
[12] = Permeability of the compound assessed as drug flux at 500 uM after 16 hrs by PAMPA; assay type: ADME
Summary of the method: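 10 mM DMSO stock diluted to 500 µM final in 50 mM Hepes pH 7.4 on membrane coated with 10% dioleoylphosphatidylcholine, 0.5% cholesterol in dodecane; 16 h room temperature, wet chamber.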

[13] = Protein binding in mouse plasma at 5 uM after 6 hrs by LC/MS analysis; assay type: ADME, cell-free; details: read-out: PPB (converted); summary of the method: as §1
[14] = molecular target: T2, Dual specificity mitogen-activated protein kinase kinase 7 (Mus musculus) (UniProt Q8CE90); assay: Inhibition of MKK7 in mouse DRG cells assessed as reduction in JNK phosphorylation at 1 uM after 2 hrs by Western blot analysis; assay type: cell-based
T2 sequence (whole entry): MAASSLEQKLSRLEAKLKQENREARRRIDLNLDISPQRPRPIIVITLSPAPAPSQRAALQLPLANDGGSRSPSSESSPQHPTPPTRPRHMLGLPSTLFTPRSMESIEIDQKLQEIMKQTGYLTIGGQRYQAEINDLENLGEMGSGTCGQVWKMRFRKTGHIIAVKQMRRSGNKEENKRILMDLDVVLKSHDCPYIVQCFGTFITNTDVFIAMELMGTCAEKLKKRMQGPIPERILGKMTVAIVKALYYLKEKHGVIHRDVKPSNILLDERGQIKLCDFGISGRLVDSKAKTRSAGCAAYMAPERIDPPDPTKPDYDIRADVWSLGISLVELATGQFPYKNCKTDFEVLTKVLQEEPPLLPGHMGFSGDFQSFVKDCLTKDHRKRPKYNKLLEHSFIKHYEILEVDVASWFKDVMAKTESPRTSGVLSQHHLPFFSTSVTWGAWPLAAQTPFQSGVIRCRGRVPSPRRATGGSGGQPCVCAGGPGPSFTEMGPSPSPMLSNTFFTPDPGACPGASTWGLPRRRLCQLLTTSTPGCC
Summary of the method: (§4)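 Dissociated DRG neurons plated on laminin for 3 h, medium replaced, compound added for a further 2 h. Neurons lysed in RIPA buffer with phosphatase inhibitors. Western blots probed for phospho-cJun, cJun, phospho-JNK and JNK.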

[15] = molecular target: T2, Dual specificity mitogen-activated protein kinase kinase 7 (Mus musculus); assay: Inhibition of MKK7 in mouse DRG cells assessed as reduction in cJUN phosphorylation at 1 uM after 2 hrs by Western blot analysis; assay type: cell-based; summary of the method: as §4

Sequence of Epidermal growth factor receptor (Homo sapiens, UniProt P00533) (P00533 whole entry): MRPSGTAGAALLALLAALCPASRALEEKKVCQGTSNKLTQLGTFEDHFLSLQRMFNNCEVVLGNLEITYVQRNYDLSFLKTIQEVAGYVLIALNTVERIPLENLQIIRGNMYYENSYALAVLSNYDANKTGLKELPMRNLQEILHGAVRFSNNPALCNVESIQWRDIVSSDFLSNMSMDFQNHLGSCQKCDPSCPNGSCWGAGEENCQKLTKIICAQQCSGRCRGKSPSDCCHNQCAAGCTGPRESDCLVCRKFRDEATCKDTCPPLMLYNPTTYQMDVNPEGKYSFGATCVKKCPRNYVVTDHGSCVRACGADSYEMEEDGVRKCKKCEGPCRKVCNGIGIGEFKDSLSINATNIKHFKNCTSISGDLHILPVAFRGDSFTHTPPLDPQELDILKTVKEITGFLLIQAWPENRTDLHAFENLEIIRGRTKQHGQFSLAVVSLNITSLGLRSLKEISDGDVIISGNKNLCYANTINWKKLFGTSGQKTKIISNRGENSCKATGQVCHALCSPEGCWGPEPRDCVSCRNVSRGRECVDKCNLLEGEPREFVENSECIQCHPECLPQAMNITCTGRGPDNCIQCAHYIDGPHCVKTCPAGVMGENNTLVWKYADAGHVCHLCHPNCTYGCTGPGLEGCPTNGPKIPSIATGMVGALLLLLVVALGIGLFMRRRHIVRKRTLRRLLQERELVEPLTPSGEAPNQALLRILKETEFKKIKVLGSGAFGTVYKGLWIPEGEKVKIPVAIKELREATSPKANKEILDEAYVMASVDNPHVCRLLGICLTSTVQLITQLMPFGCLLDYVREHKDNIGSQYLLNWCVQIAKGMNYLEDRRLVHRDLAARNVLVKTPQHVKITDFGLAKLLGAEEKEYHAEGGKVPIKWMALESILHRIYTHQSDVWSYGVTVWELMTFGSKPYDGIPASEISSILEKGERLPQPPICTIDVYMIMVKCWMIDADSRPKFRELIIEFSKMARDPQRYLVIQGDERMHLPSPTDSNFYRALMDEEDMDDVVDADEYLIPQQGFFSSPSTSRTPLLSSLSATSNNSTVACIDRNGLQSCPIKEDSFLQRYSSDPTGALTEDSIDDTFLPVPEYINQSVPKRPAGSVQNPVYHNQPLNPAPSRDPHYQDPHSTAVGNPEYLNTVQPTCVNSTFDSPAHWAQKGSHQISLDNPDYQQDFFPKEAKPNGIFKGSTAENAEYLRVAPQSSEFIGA
Sequence of Epidermal growth factor receptor (Homo sapiens, UniProt P00533, L858R/T790M) (P00533 25-1210 T790M/L858R limits assumed): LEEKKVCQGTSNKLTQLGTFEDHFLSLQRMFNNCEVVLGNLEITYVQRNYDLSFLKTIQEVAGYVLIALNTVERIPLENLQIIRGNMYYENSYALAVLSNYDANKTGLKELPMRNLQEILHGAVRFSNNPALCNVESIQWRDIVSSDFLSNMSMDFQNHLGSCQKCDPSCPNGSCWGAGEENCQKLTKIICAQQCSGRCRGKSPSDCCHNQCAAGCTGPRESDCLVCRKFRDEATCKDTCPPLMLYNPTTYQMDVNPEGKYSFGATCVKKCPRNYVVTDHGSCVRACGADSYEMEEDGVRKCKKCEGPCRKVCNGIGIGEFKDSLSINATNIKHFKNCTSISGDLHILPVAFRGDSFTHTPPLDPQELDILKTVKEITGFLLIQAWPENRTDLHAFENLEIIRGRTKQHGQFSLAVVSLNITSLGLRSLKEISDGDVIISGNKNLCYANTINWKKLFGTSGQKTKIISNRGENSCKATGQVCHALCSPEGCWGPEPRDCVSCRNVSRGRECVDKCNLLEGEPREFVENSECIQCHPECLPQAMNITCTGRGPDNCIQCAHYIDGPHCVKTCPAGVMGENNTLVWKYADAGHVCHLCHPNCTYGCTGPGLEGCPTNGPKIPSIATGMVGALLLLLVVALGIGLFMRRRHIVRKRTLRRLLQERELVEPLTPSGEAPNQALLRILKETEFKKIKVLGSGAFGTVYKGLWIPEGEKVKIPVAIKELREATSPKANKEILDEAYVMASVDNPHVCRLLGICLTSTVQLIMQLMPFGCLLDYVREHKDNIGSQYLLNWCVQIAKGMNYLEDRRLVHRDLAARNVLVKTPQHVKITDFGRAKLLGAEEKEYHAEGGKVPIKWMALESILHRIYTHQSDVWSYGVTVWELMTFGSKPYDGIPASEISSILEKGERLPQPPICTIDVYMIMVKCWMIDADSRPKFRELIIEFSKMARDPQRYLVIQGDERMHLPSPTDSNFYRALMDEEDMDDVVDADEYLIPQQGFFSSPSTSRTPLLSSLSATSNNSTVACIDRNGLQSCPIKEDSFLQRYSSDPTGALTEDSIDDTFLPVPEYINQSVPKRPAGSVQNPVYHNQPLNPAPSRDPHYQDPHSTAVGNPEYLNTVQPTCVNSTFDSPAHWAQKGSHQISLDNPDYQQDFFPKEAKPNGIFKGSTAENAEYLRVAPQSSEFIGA

SMILES | IC50 [1] | IC50 [2] | IC50 [3] | Activity [4] | further results
C=CC(=O)N1CCC[C@@H](n2nc(-c3cn(Cc4nc5ccc(Cl)cn5c4Br)nn3)c3c(N)ncnc32)C1 | 85 nM | 669 nM | 104 nM | – | –
C#Cc1nn([C@@H]2CCCN(C(=O)C=C)C2)c2ncnc(N)c12 | – | 40 nM | – | Active | –
C=CC(=O)N1CCC[C@@H](n2nc(-c3ccc(Oc4ccccc4)cc3)c3c(N)ncnc32)C1 [IBRUTINIB] | – | 78 nM | – | Active | fraction unbound at 6 h, 5 µM [5]: 0.024; solubility kinetic at 1.5 h [6]: 36 µM (≈ 15.9 µg/mL); Papp [7]: 0.9 ×10⁻⁶ cm/s; Papp B→A at 2 h, 10 µM [8]: 3 ×10⁻⁶ cm/s; Papp A→B at 2 h, 10 µM [9]: 22 ×10⁻⁶ cm/s; remaining at 1 h, 5 µM [10]: 79.7%; Papp A→B at 2 h, 5 µM [11]: 40 ×10⁻⁶ cm/s; permeability [12]: 38%; fraction unbound at 6 h, 5 µM [13]: 0.011
C=CC(=O)N1CCC[C@@H](n2nc(-c3cn(C)c4ccccc34)c3c(N)ncnc32)C1 | – | 302 nM | – | – | –
C=CC(=O)N1CCC[C@@H](n2nc(-c3cn(-c4cc(C(F)(F)F)cnc4C#N)nn3)c3c(N)ncnc32)C1 | 6 nM | 788 nM | 28 nM | – | –
CCC(=O)N1CCC[C@@H](n2nc(-c3cn(-c4ccc(C(C)=O)cc4)nn3)c3c(N)ncnc32)C1 | 649 nM | > 10000 nM | 677 nM | – | inhibition [14]: inactive; inhibition [15]: inactive
